The species named for one data set is Homo sapiens. In words: Selectivity ratio of IC50 for HDAC1 (unknown origin) to IC50 for human HDAC6. The method, boiled down: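 Recombinant human HDAC1, 3, 6 and 8 (fluorimetric kit) incubated with compound over a range of concentrations and Boc-Lys(Ac)-AMC substrate at 37 °C for 60 min. Reaction quenched with lysine developer; after 30 min, fluorescence read at ex 355/em 460 nm. Inhibition taken relative to control and IC50 fitted; ratios built from these IC50s.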

Data set [1] relates to Bel-7402. Briefly: Effect on AKT expression in human Bel7402 cells at 1 to 2.5 uM after 24 to 72 hrs by Western blot analysis. Format: ADME, cell-based. Conditions: bel-7402, 2.5 µM. The method, boiled down: (§1)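 Bel7402 cells (1.5 × 10^5/mL) exposed to compound at 1.0 and 2.5 μM for 24 or 72 h. Lysates (0.05 mg/lane) separated on 12% SDS-PAGE and blotted to nitrocellulose. Probed for total Akt, phospho-Akt (Ser473), total mTOR and phospho-mTOR, HRP secondary, chemiluminescent detection. Quantified from three separate assays, mean ± SD.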

The target of another data set is T1, Histone deacetylase 8 (Homo sapiens, UniProt Q9BY41).
T1 sequence (Q9BY41 whole entry): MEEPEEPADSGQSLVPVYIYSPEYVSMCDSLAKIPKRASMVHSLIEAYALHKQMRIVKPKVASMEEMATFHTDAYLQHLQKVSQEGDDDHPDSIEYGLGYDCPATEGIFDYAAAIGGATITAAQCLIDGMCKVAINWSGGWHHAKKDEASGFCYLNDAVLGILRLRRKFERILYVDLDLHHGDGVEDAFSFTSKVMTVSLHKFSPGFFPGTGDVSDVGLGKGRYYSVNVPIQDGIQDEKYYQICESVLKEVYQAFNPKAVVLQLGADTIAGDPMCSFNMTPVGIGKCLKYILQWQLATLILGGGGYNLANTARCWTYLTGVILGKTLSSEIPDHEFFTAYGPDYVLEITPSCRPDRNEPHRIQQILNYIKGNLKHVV
Briefly: Inhibition of human HDAC8 using Boc-Lys (Ac)-AMC as substrate incubated for 60 mins by fluorimetric assay.

For data set [2], the target named is T2, Protein deacetylase HDAC6 (Homo sapiens, UniProt Q9UBN7).
T2 sequence (Q9UBN7 whole entry): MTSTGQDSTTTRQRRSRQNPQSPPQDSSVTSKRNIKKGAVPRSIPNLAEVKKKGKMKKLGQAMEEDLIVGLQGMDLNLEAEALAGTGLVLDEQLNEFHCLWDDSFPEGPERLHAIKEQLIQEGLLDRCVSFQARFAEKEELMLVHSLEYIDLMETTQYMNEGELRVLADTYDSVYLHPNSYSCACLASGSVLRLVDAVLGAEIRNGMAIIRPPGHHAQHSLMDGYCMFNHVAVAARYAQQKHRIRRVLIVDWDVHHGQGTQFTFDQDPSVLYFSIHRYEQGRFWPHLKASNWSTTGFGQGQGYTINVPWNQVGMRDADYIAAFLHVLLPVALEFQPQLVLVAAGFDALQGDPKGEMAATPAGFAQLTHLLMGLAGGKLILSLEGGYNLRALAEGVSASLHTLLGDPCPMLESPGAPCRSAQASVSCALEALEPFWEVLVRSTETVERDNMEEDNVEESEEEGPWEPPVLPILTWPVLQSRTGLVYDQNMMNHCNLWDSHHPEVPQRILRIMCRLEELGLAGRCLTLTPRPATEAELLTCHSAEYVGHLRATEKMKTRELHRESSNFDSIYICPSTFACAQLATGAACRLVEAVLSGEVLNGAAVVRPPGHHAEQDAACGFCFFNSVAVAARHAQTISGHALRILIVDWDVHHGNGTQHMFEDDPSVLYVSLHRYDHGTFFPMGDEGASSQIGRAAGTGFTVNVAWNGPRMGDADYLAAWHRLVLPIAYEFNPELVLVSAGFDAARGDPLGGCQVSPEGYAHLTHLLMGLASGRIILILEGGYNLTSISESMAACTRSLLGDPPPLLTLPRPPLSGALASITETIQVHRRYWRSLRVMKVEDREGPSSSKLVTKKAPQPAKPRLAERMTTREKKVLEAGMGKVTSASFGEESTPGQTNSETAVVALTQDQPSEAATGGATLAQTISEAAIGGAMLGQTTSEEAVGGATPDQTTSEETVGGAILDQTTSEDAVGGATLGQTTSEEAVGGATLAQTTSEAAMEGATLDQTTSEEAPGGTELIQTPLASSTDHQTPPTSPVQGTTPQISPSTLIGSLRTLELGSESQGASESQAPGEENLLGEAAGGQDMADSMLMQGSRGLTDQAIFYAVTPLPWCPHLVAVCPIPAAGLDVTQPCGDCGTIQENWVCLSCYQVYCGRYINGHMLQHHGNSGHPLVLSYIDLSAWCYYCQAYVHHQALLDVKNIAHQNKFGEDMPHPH
Briefly: Inhibition of human HDAC6 using Boc-Lys (Ac)-AMC as substrate incubated for 60 mins by fluorimetric assay.

In a further data set the target is Histone deacetylase 3 (Homo sapiens, UniProt O15379). Briefly: Inhibition of human HDAC3 using Boc-Lys (Ac)-AMC as substrate incubated for 60 mins by fluorimetric assay.
Sequence of Histone deacetylase 3 (O15379 whole entry): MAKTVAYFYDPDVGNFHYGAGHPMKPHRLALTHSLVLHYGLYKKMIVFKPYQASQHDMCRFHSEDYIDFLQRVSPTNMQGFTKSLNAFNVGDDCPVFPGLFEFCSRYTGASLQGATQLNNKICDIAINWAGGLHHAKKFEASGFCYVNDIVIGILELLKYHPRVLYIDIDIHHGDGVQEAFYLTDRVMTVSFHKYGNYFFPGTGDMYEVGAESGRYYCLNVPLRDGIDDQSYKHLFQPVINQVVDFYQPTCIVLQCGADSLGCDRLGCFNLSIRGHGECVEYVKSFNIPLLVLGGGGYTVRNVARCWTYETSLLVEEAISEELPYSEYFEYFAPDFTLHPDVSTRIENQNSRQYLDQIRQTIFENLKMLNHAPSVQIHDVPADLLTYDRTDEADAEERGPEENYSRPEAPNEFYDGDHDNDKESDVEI
The next data set has as its system SMMC-7721. In words: Antiproliferative activity against human SMMC7721 cells after 72 hrs by MTT assay. Format: functional, cell-based. Conditions: SMMC-7721, 72 h.
In data set [3] the test system is Bel-7402. Briefly: Induction of autophagy in human Bel7402 cells assessed as upregulation of Beclin1 level at 1 to 5 uM after 24 to 72 hrs by Western blot analysis. Format: functional, cell-based. The procedure, abridged: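 Bel7402 cells (1.5 × 10^5/mL) exposed to compound at indicated doses, or vehicle, for 24 or 72 h. Lysates (0.05 mg/lane) separated on 12% SDS-PAGE, blotted to nitrocellulose, blocked in 5% milk. Probed with anti-LC3, anti-p62 and anti-beclin-1, HRP secondary, chemiluminescent detection. Levels quantified relative to β-actin; three separate assays, mean ± SD.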

The subject of data set [4] is Bel-7402. Briefly: Effect on mTOR expression in human Bel7402 cells at 1 to 2.5 uM after 24 to 72 hrs by Western blot analysis. Conditions: bel-7402, 2.5 µM. Format: ADME, cell-based. The method, boiled down:
as §1

In data set [5] the test system is Bel-7402. In words: Induction of apoptosis in human Bel7402 cells assessed as annexin-V positive cells at 1 uM after 72 hrs by Annexin-V/PI staining based flow cytometry relative to control. Type of data set: functional. The procedure, abridged: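 Bel7402 cells (10 000) cultured overnight, then exposed to compound at 1.0 or 5.0 μM, or vehicle, for 72 h. Harvested, stained with annexin-V APC and 7-AAD for 15 min. Apoptotic percentage measured by flow cytometry (APC ex 633/em 660 nm; 7-AAD ex 488/em 647 nm). Three separate assays, mean ± SD.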

Data set [6] deals with Bel-7402. In words: Antiproliferative activity against human Bel7402 cells at 0.2 to 5 uM after 72 hrs by MTT assay. Format: functional, cell-based. The procedure, abridged: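 Cells grown in DMEM with 10% heat-inactivated FBS, penicillin/streptomycin, 37 °C, 5% CO2. Seeded at 10^4 cells/mL overnight, then exposed to a range of compound concentrations for 72 h; 0.1% DMSO negative control. MTT (5 mg/mL stock) added, absorbance read at 570 nm; percent inhibition from three independent experiments, mean ± SD.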

The test system of data set [7] is Bel-7402. In words: Antiproliferative activity against human Bel7402 cells after 72 hrs by MTT assay. Type of data set: functional, cell-based. Conditions: Bel-7402, 72 h.

The source made the active and inactive calls. The rule behind the calls is not given here.

Turning to `COc1ccc(-c2nc(NCCCOc3ccc(/C=C/C(=O)NO)cc3OC)cc3c2[nH]c2ccccc23)cc1`, the Ratio IC50 in the data set listed under Homo sapiens was 2. Further, the results for the Activity entry with Bel-7402 [1], with Bel-7402 [4] and with Bel-7402 [5] were “Non-Toxic”, “Non-Toxic” and 49.6%, respectively. The IC50 was more than 1000 nM against Histone deacetylase 8; 13 nM in data set [2]; 148 nM against Histone deacetylase 3; 2900 nM in the data set with SMMC-7721; 1000 nM in the data set on Bel-7402 [7]. In addition, the result with Bel-7402 [3] and with Bel-7402 [6] was Active.

For the origin of these results see ChEMBL document CHEMBL4376807, “Hydroxamic Acid Derivatives of β-Carboline/Hydroxycinnamic Acid Hybrids Inducing Apoptosis and Autophagy through the PI3K/Akt/mTOR Pathways” (J Nat Prod, 2019).
